{
  "source": "ChEMBL document CHEMBL5724801",
  "about": "“EUbOPEN Chemogenomics Library - Multiplex” (2024)",
  "key": {"[1]": {"test_system": "Fibroblast", "assay": "Multiplex assay against human fibroblast", "type": "toxicity, cell-based", "summary_of_the_method": "(§1)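 At seeding, live cells were stained with Hoechst33342, BioTracker Green Microtubule Cytoskeleton Dye, MitoTracker Red and Annexin V Alexa Fluor 680. After compound addition they were imaged on a CQ1 microscope at 37°C and 5% CO2, and CellPathfinder machine-learning gating sorted them into Hoechst high-intensity objects or normal cells, with normal cells further split into healthy, pyknosed or fragmented nuclei and pyknosed cells into mitotic or apoptotic. Tubulin, mitochondrial-mass and membrane-permeability phenotypes are given as per cents of cells with healthy nuclei.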"}, "[2]": {"test_system": "HEK-293T", "assay": "Multiplex assay against HEK293T", "type": "toxicity, cell-based", "conditions": "human", "summary_of_the_method": "as §1"}, "[3]": {"conditions": "12 h, 1 µM, compound concentration 1 uM"}, "[4]": {"conditions": "12 h, 10 µM, compound concentration 10 uM"}, "[5]": {"conditions": "24 h, 1 µM, compound concentration 1 uM"}, "[6]": {"conditions": "24 h, 10 µM, compound concentration 10 uM"}, "[7]": {"conditions": "48 h, 1 µM, compound concentration 1 uM"}, "[8]": {"conditions": "48 h, 10 µM, compound concentration 10 uM"}},
  "note": "Where “and” joins values, the source holds several entries; their conditions need not be identical. Equal entries are not always repeated.",
  "data": [
    {"smiles": "Clc1ccccc1C(c1ccccc1)(c1ccccc1)n1cccn1", "values": [
      {"measurement": "Population Apoptotic (%)", "setting": "[1]; [3]", "value": "14.29% and 24%"},
      {"measurement": "Population Healthy Nuclei (%)", "setting": "[1]; [3]", "value": "59.04% and 80.46%"},
      {"measurement": "Population Hoechst High Intensity Objects (%)", "setting": "[1]; [3]", "value": 0, "unit": "%"},
      {"measurement": "Population Membrane Permeable-Phenotype (%)", "setting": "[1]; [3]", "value": "4.08% and 0.71%"},
      {"measurement": "Population Mitochondria Different-Phenotype (%)", "setting": "[1]; [3]", "value": "5.1% and 12.14%"},
      {"measurement": "Population Mitotic Cells (%)", "setting": "[1]; [3]", "value": "85.71% and 76%"},
      {"measurement": "Population Normal (%)", "setting": "[1]; [3]", "value": 100, "unit": "%"},
      {"measurement": "Population Pyknosed Nuclei (%)", "setting": "[1]; [3]", "value": "25.3% and 14.37%"},
      {"measurement": "Total Cell Count", "setting": "[1]; [3]", "value": "166 and 174"},
      {"measurement": "Population Apoptotic (%)", "setting": "[1]; [4]", "value": "9.84% and 23.44%"},
      {"measurement": "Population Fragmented Nuclei (%)", "setting": "[1]; [4]", "value": "9.09% and 6.46%"},
      {"measurement": "Population Healthy Nuclei (%)", "setting": "[1]; [4]", "value": "63.18% and 69.2%"},
      {"measurement": "Population Hoechst High Intensity Objects (%)", "setting": "[1]; [4]", "value": 0, "unit": "%"},
      {"measurement": "Population Membrane Permeable-Phenotype (%)", "setting": "[1]; [4]", "value": "9.35% and 3.85%"},
      {"measurement": "Population Mitochondria Different-Phenotype (%)", "setting": "[1]; [4]", "value": "14.39% and 16.48%"},
      {"measurement": "Population Mitotic Cells (%)", "setting": "[1]; [4]", "value": "90.16% and 76.56%"},
      {"measurement": "Population Normal (%)", "setting": "[1]; [4]", "value": 100, "unit": "%"},
      {"measurement": "Population Pyknosed Nuclei (%)", "setting": "[1]; [4]", "value": "27.73% and 24.33%"},
      {"measurement": "Population Tubulin-Different-Phenotype (%)", "setting": "[1]; [4]", "value": "30.22% and 45.6%"},
      {"measurement": "Total Cell Count", "setting": "[1]; [4]", "value": "220 and 263"},
      {"measurement": "Population Fragmented Nuclei (%)", "setting": "[1]; [5]", "value": "12.05% and 9.29%"},
      {"measurement": "Population Healthy Nuclei (%)", "setting": "[1]; [5]", "value": "71.08% and 85.25%"},
      {"measurement": "Population Hoechst High Intensity Objects (%)", "setting": "[1]; [5]", "value": 0, "unit": "%"},
      {"measurement": "Population Membrane Permeable-Phenotype (%)", "setting": "[1]; [5]", "value": "4.24% and 2.56%"},
      {"measurement": "Population Mitochondria Different-Phenotype (%)", "setting": "[1]; [5]", "value": "3.39% and 8.97%"},
      {"measurement": "Population Mitotic Cells (%)", "setting": "[1]; [5]", "value": "96.43% and 60%"},
      {"measurement": "Population Normal (%)", "setting": "[1]; [5]", "value": 100, "unit": "%"},
      {"measurement": "Population Tubulin-Different-Phenotype (%)", "setting": "[1]; [5]", "value": "10.17% and 21.15%"},
      {"measurement": "Total Cell Count", "setting": "[1]; [5]", "value": "166 and 183"},
      {"measurement": "Population Apoptotic (%)", "setting": "[1]; [6]", "value": "13.04% and 31.25%"},
      {"measurement": "Population Healthy Nuclei (%)", "setting": "[1]; [6]", "value": "67.26% and 79.55%"},
      {"measurement": "Population Hoechst High Intensity Objects (%)", "setting": "[1]; [6]", "value": 0, "unit": "%"},
      {"measurement": "Population Membrane Permeable-Phenotype (%)", "setting": "[1]; [6]", "value": "9.87% and 0.95%"},
      {"measurement": "Population Mitochondria Different-Phenotype (%)", "setting": "[1]; [6]", "value": "7.24% and 10.95%"},
      {"measurement": "Population Mitotic Cells (%)", "setting": "[1]; [6]", "value": "86.96% and 68.75%"},
      {"measurement": "Population Normal (%)", "setting": "[1]; [6]", "value": 100, "unit": "%"},
      {"measurement": "Population Pyknosed Nuclei (%)", "setting": "[1]; [6]", "value": "20.35% and 18.18%"},
      {"measurement": "Population Tubulin-Different-Phenotype (%)", "setting": "[1]; [6]", "value": "45.39% and 44.29%"},
      {"measurement": "Total Cell Count", "setting": "[1]; [6]", "value": "226 and 264"},
      {"measurement": "Population Apoptotic (%)", "setting": "[1]; [7]", "value": "40% and 22.22%"},
      {"measurement": "Population Fragmented Nuclei (%)", "setting": "[1]; [7]", "value": "11.92% and 7.69%"},
      {"measurement": "Population Healthy Nuclei (%)", "setting": "[1]; [7]", "value": "82.9% and 87.69%"},
      {"measurement": "Population Hoechst High Intensity Objects (%)", "setting": "[1]; [7]", "value": 0, "unit": "%"},
      {"measurement": "Population Membrane Permeable-Phenotype (%)", "setting": "[1]; [7]", "value": "0.62% and 0.58%"},
      {"measurement": "Population Mitochondria Different-Phenotype (%)", "setting": "[1]; [7]", "value": "11.25% and 3.51%"},
      {"measurement": "Population Mitotic Cells (%)", "setting": "[1]; [7]", "value": "60% and 77.78%"},
      {"measurement": "Population Normal (%)", "setting": "[1]; [7]", "value": 100, "unit": "%"},
      {"measurement": "Population Pyknosed Nuclei (%)", "setting": "[1]; [7]", "value": "5.18% and 4.62%"},
      {"measurement": "Total Cell Count", "setting": "[1]; [7]", "value": "193 and 195"},
      {"measurement": "Population Apoptotic (%)", "setting": "[1]; [8]", "value": "30.77% and 42.86%"},
      {"measurement": "Population Fragmented Nuclei (%)", "setting": "[1]; [8]", "value": "9.35% and 4.71%"},
      {"measurement": "Population Healthy Nuclei (%)", "setting": "[1]; [8]", "value": "85.37% and 89.8%"},
      {"measurement": "Population Hoechst High Intensity Objects (%)", "setting": "[1]; [8]", "value": 0, "unit": "%"},
      {"measurement": "Population Membrane Permeable-Phenotype (%)", "setting": "[1]; [8]", "value": "1.9% and 3.49%"},
      {"measurement": "Population Mitochondria Different-Phenotype (%)", "setting": "[1]; [8]", "value": "13.33% and 6.11%"},
      {"measurement": "Population Mitotic Cells (%)", "setting": "[1]; [8]", "value": "69.23% and 57.14%"},
      {"measurement": "Population Normal (%)", "setting": "[1]; [8]", "value": 100, "unit": "%"},
      {"measurement": "Population Pyknosed Nuclei (%)", "setting": "[1]; [8]", "value": "5.28% and 5.49%"},
      {"measurement": "Population Tubulin-Different-Phenotype (%)", "setting": "[1]; [8]", "value": "14.76% and 36.24%"},
      {"measurement": "Total Cell Count", "setting": "[1]; [8]", "value": "246 and 255"},
      {"measurement": "Population Apoptotic (%)", "setting": "[2]; [3]", "value": "7.87% and 11.11%"},
      {"measurement": "Population Fragmented Nuclei (%)", "setting": "[2]; [3]", "value": "1.79% and 6.3%"},
      {"measurement": "Population Hoechst High Intensity Objects (%)", "setting": "[2]; [3]", "value": 0, "unit": "%"},
      {"measurement": "Population Membrane Permeable-Phenotype (%)", "setting": "[2]; [3]", "value": "0% and 5%"},
      {"measurement": "Population Mitochondria Different-Phenotype (%)", "setting": "[2]; [3]", "value": "33.99% and 35%"},
      {"measurement": "Population Mitotic Cells (%)", "setting": "[2]; [3]", "value": "92.13% and 88.89%"},
      {"measurement": "Population Normal (%)", "setting": "[2]; [3]", "value": 100, "unit": "%"},
      {"measurement": "Population Pyknosed Nuclei (%)", "setting": "[2]; [3]", "value": "37.8% and 77.95%"},
      {"measurement": "Total Cell Count", "setting": "[2]; [3]", "value": "336 and 127"},
      {"measurement": "Population Apoptotic (%)", "setting": "[2]; [4]", "value": "10.45% and 10.49%"},
      {"measurement": "Population Fragmented Nuclei (%)", "setting": "[2]; [4]", "value": "2.33% and 0.57%"},
      {"measurement": "Population Hoechst High Intensity Objects (%)", "setting": "[2]; [4]", "value": "0.33% and 0%"},
      {"measurement": "Population Membrane Permeable-Phenotype (%)", "setting": "[2]; [4]", "value": 0, "unit": "%"},
      {"measurement": "Population Mitochondria Different-Phenotype (%)", "setting": "[2]; [4]", "value": "33.96% and 33.33%"},
      {"measurement": "Population Mitotic Cells (%)", "setting": "[2]; [4]", "value": "89.55% and 89.51%"},
      {"measurement": "Population Normal (%)", "setting": "[2]; [4]", "value": "99.67% and 100%"},
      {"measurement": "Population Pyknosed Nuclei (%)", "setting": "[2]; [4]", "value": "44.67% and 82.18%"},
      {"measurement": "Total Cell Count", "setting": "[2]; [4]", "value": "301 and 174"},
      {"measurement": "Population Apoptotic (%)", "setting": "[2]; [5]", "value": "11.32% and 14.85%"},
      {"measurement": "Population Fragmented Nuclei (%)", "setting": "[2]; [5]", "value": "0.96% and 6.08%"},
      {"measurement": "Population Hoechst High Intensity Objects (%)", "setting": "[2]; [5]", "value": "0.19% and 0%"},
      {"measurement": "Population Membrane Permeable-Phenotype (%)", "setting": "[2]; [5]", "value": "0.49% and 2.63%"},
      {"measurement": "Population Mitochondria Different-Phenotype (%)", "setting": "[2]; [5]", "value": "14.43% and 13.16%"},
      {"measurement": "Population Mitotic Cells (%)", "setting": "[2]; [5]", "value": "88.68% and 85.15%"},
      {"measurement": "Population Normal (%)", "setting": "[2]; [5]", "value": "99.81% and 100%"}
    ]}
  ]
}
